Results reported in ChEMBL document CHEMBL1138063, “Imidazole-dioxolane compounds as isozyme-selective heme oxygenase inhibitors” (J Med Chem, 2006).

Columns and labels:
Nitric oxide synthase 1 = Nitric oxide synthase 1 (Rattus norvegicus, UniProt P29476); test: Inhibition of rat brain nNOS
Summary of the method: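 nNOS in rat brain cytosolic fraction, read as conversion of 14C-L-arginine to 14C-L-citrulline. Activity at several inhibitor concentrations was expressed as % of the uninhibited control. IC50 came from a nonlinear sigmoidal dose–response fit, with two or three replicate curves per compound.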

Cytochrome P450 2E1 = Cytochrome P450 2E1 (Rattus norvegicus, UniProt P05182); test: Inhibition of rat liver CYP2E1; type: ADME, tissue-based
Cytochrome P450 2E1, sequence (P05182 whole entry): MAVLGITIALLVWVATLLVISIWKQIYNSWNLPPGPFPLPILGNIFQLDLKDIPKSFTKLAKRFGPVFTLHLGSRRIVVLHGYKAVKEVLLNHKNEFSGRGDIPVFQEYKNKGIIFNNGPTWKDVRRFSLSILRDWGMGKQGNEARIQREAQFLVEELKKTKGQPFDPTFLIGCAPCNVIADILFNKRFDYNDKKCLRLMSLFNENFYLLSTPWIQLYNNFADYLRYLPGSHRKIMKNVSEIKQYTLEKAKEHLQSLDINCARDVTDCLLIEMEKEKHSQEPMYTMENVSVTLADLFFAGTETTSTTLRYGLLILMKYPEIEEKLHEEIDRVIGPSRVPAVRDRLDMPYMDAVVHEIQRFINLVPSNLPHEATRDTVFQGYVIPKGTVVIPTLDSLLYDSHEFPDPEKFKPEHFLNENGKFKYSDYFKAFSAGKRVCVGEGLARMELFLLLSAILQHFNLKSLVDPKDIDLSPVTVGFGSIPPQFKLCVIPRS
Summary of the method: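 Rat liver microsomal CYP2E1 activity was read as p-nitrophenol hydroxylation, by spectrophotometric measurement of 4-nitrocatechol. Activity at several inhibitor concentrations (HCl salts) was expressed as percent of control. IC50 came from a nonlinear sigmoidal dose-response fit of each of two or three replicate curves.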

[1] = Inhibition of rat liver CYP3A1/3A2; type: ADME, tissue-based
Summary of the method: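 CYP3A1/3A2 in rat liver microsomes, measured as erythromycin N-demethylase activity by spectrophotometric formaldehyde determination. Remaining activity was taken as % of control across inhibitor concentrations. IC50 came from a sigmoidal nonlinear regression, with two or three replicate curves.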

Heme oxygenase 2 [2] = target: T1, Heme oxygenase 2 (Rattus norvegicus, UniProt P23711); test: Inhibition of Sprague-Dawley rat brain HO2
T1 sequence (P23711 whole entry): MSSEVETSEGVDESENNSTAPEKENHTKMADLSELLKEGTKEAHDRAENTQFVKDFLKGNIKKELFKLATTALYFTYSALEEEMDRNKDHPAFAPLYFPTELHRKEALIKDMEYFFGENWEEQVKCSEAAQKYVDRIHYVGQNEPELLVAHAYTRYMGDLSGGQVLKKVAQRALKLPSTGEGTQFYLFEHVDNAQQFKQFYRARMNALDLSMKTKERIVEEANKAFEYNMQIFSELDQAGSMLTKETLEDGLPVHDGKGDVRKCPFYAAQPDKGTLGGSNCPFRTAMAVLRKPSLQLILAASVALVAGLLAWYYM
Summary of the method: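 HO-2 source: Sprague-Dawley rat brain microsomes prepared by differential centrifugation. Compound (HCl salt) at 0.1–100 µM final was preincubated 10 min at 37 °C with 50 µM methemalbumin and 1 mg/mL protein in 100 mM phosphate pH 7.4. NADPH (1 mM final) was added and the mix incubated 15 min at 37 °C, then frozen on dry ice. CO was measured by GC, minus no-NADPH blanks. IC50 from sigmoidal fits, 2–3 replicate curves.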

Heme oxygenase 1 = target: T2, Heme oxygenase 1 (Homo sapiens, UniProt P09601); test: Inhibition of human spleen HO1
T2 sequence (P09601 whole entry): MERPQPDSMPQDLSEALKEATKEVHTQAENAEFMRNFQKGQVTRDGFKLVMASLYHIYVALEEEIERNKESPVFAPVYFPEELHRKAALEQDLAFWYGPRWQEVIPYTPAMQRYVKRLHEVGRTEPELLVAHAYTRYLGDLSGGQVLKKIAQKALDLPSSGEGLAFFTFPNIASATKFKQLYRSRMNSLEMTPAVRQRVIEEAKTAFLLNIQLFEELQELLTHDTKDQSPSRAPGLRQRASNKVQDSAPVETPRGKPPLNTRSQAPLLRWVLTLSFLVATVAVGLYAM
Summary of the method: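 HO-1 in human spleen microsomes. Heme was given as 50 µM methemalbumin in 100 mM phosphate buffer (pH 7.4) with 1 mg/mL protein. Inhibitor (0.1–100 µM final) was preincubated 10 min at 37 °C, then 1 mM NADPH was added for 15 min at 37 °C. Blanks lacking NADPH were subtracted. Reactions were stopped on dry ice and CO was measured by GC. IC50 came from sigmoidal fits of % control, from 2–3 replicate curves.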

Heme oxygenase 2 [3] = target: T1, Heme oxygenase 2; test: Inhibition of rat liver HO2
Summary of the method: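 HO-2 source: rat liver microsomes. Heme was presented as methemalbumin (50 µM) with 1 mg/mL protein in 100 mM phosphate pH 7.4. Compound (HCl salt) was preincubated 10 min at 37 °C, then NADPH (1 mM final) was added for 15 min at 37 °C. CO was measured by GC, minus no-NADPH blanks. IC50 from sigmoidal fits of replicate curves.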

[4] = target: Soluble guanylate cyclase (Rattus norvegicus); test: Inhibition of rat lung sGC

Nitric oxide synthase 1, sequence (P29476 whole entry): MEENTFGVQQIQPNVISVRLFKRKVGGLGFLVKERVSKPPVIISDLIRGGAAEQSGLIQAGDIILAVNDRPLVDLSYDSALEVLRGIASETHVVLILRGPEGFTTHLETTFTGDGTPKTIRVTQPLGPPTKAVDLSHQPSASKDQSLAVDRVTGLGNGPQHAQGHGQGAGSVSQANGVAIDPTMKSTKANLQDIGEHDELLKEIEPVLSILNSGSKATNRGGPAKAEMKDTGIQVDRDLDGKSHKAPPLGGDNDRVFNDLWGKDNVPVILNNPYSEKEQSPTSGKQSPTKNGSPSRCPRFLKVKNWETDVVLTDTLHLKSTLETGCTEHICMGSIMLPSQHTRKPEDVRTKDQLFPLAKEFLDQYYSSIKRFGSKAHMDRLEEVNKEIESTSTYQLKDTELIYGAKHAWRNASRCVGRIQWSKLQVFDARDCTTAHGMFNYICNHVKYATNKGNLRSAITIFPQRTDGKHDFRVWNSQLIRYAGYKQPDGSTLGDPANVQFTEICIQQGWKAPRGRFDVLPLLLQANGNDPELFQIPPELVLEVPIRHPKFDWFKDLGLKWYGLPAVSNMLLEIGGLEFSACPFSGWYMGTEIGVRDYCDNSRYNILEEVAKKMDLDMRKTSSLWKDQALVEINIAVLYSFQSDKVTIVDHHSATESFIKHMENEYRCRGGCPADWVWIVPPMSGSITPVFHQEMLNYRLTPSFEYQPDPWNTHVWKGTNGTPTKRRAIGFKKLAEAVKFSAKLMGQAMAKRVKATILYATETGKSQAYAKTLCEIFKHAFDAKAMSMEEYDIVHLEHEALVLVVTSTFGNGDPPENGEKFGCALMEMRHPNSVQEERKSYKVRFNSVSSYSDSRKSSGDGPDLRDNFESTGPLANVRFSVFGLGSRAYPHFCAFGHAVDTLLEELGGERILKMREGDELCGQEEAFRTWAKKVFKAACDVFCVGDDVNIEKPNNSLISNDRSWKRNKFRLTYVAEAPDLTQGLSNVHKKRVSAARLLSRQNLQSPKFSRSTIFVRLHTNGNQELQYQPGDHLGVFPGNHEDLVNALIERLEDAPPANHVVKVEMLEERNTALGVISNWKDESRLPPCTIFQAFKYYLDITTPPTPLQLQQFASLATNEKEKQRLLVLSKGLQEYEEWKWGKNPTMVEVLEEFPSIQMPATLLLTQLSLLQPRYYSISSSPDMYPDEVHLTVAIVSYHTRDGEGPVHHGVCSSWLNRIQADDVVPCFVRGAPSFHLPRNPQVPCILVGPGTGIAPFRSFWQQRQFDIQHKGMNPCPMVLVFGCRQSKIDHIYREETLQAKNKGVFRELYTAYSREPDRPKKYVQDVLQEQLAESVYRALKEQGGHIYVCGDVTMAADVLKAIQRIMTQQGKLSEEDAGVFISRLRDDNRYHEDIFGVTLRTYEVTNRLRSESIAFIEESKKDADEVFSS

For C[C@H]1CO[C@@](CCc2ccc(Cl)cc2)(Cn2ccnc2)O1, which IC50 (Nitric oxide synthase 1) is on record?
Its IC50 is 773 µM.

And the IC50 (Cytochrome P450 2E1)?
The IC50 was 6 µM.

What about the IC50 [1] of the same molecule?
Its IC50 is 8 µM.

With C[C@H]1CO[C@](CCc2ccc(Cl)cc2)(Cn2ccnc2)O1 as the molecule, how does the IC50 (Nitric oxide synthase 1) read?
Its IC50 is greater than 500 µM.

And the IC50 (Cytochrome P450 2E1)?
Its IC50 is 20 µM.

And the IC50 [1]?
Its IC50 is 10 µM.

And the IC50 (Heme oxygenase 2 [2])?
The IC50 was greater than 100 µM.

With C[C@@H]1CO[C@@](CCc2ccc(Cl)cc2)(Cn2ccnc2)O1 as the molecule, how does the IC50 (Nitric oxide synthase 1) read?
The IC50 was 362 µM.

And the IC50 (Cytochrome P450 2E1)?
The IC50 was 3.6 µM.

What about the IC50 [1] of the same molecule?
Its IC50 is 3.2 µM.

And the IC50 (Heme oxygenase 1)?
The IC50 was 1.5 µM.

And the IC50 (Heme oxygenase 2 [3])?
Its IC50 is 532 µM.

Which results are given for Clc1ccc(CCC2(Cn3ccnc3)SCCS2)cc1?
IC50 (Nitric oxide synthase 1): 34 µM; IC50 [1]: 5.9 µM

What does the source list for Clc1ccc(CCC2(Cn3ccnc3)OCCO2)cc1?
IC50 (Nitric oxide synthase 1): 182 µM; IC50 [4]: > 1000 µM; IC50 (Cytochrome P450 2E1): 5 µM; IC50 (Heme oxygenase 2 [2]): > 100 µM

With C[C@@H]1CO[C@](CCc2ccc(Cl)cc2)(Cn2ccnc2)O1 as the molecule, how does the IC50 (Nitric oxide synthase 1) read?
The IC50 was greater than 500 µM.

What about the IC50 (Cytochrome P450 2E1) of the same molecule?
The IC50 was 30 µM.

And the IC50 [1]?
The IC50 was 7 µM.

And the IC50 (Heme oxygenase 2 [2])?
Its IC50 is greater than 100 µM.
